Laboratory results from ChEMBL document CHEMBL1138387, “Hemodynamic effects of potent and selective JNK inhibitors in anesthetized rats: implication for targeting protein kinases in metabolic diseases” (Bioorg Med Chem Lett, 2007).

Experiments:
Rattus norvegicus [1] = assay: Hemodynamic effect in anesthetized Sprague-Dawley rat assessed as decrease in mean arterial pressure at 10 mg/kg after 90 mins; format: functional, Artery; parameters: scale not given: the % may be the effect or the level left
How it was run: (§1)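 Inactin-anesthetized rats; femoral artery catheters for MAP, HR and blood sampling; femoral vein for dosing and saline; LV transducer catheter for LVP/dP/dt. PVR = MAP/PBF. After 30-min control period, vehicle (10% DMSO/PEG400, 1 mL/kg) or compound infused i.v. as three ascending doses, 3, 10, 30 mg/kg, each over 30 min. Changes versus time 0 baseline; mean of three animals.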

[2] = Drug level in anesthetized Sprague-Dawley rat assessed end of infusion plasma concentration at 10 mg/kg after 90 mins; format: ADME, organism-based; parameters: dose 10 mg/kg; settings: iv; how it was run: as §1
Rattus norvegicus [3] = assay: Hemodynamic effect in anesthetized Sprague-Dawley rat assessed as decrease in heart rate at 10 mg/kg after 90 mins; format: functional; parameters: scale not given: the % may be the effect or the level left; how it was run: as §1
Rattus norvegicus [4] = assay: Hemodynamic effect in anesthetized Sprague-Dawley rat assessed as increase in cardiac contractility at 10 mg/kg after 90 mins; format: functional, Heart; how it was run: as §1
Rattus norvegicus [5] = assay: Hemodynamic effect in anesthetized Sprague-Dawley rat assessed as decrease in peripheral vascular resistance at 10 mg/kg after 90 mins; format: functional; parameters: scale not given: the % may be the effect or the level left; how it was run: as §1
[6] = target: Mitogen-activated protein kinase 8 (Homo sapiens, UniProt P45983); assay: Inhibition of JNK1
Sequence of Mitogen-activated protein kinase 8 (P45983 whole entry): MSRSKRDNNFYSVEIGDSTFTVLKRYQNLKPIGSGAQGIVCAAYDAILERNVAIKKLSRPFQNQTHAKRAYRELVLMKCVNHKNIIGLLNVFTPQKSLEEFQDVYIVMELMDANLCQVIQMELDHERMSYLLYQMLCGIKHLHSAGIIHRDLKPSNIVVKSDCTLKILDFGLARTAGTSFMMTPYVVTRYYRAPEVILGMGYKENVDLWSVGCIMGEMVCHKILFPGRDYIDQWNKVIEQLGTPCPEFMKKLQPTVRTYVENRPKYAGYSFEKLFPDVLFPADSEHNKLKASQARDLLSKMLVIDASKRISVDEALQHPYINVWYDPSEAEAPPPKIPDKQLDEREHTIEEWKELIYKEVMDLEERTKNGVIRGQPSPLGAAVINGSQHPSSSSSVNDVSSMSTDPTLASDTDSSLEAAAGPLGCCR

SMILES	Activity (Rattus norvegicus [1]) [%]	concentration at 1.5 h [2] [ng/mL]	Activity (Rattus norvegicus [3]) [%]	Activity (Rattus norvegicus [4]) [%]	Activity (Rattus norvegicus [5]) [%]	IC50 [6] [nM]
CS(=O)(=O)c1ccc(CNC(=O)c2cc(N)c(C#N)c(-c3ccsc3)n2)cc1	23					
CCCn1c(C2CCNCC2)nc(-c2ccc(Cl)c(Cl)c2)c1-c1ccnc(NC2CCCCC2)n1	30	9000	22			
CCOc1nc(C(=O)NCc2ccc(S(C)(=O)=O)cc2)cc(N)c1Cl	20	14700	<15	<15	51	
CS(=O)(=O)c1ccc(CNC(=O)c2cc(N)c(C#N)c(NC3CCCC3)n2)cc1	18	10500	6	13		
CCOc1nc(C(=O)NCc2ccc(S(=O)(=O)c3ccccc3)cc2)cc(N)c1C#N	24		11			130
CS(=O)(=O)c1ccc(CNC(=O)c2cc(N)c(C#N)c(OCC3CC3)n2)cc1	24	8200				
CCOc1nc(C(=O)NCCNc2ccc([N+](=O)[O-])cn2)cc(N)c1C#N	20			12		61
CCOc1nc(C(=O)NCc2ccc(S(C)(=O)=O)cc2)cc(N)c1C#N	41	19300	<15	<15	25	
CCOc1nc(C(=O)NCc2ccc([S+]([O-])c3ccccc3)cc2)cc(N)c1C#N (stereo not drawn)	24			24		50
CC(C)Oc1nc(C(=O)N(C)Cc2ccc(S(C)(=O)=O)cc2)cc(N)c1C#N		23600		41	46	6400
COc1cc[nH]c1/C=C1\C(=O)Nc2cccc(C#CC(O)c3ccc(OCCCN(C)C)cc3)c21 (stereo not drawn)	23		11	-20		34
CC(C)Oc1nc(C(=O)NCc2ccc(S(C)(=O)=O)cc2)cc(O)c1C#N	<15	39900				> 10000
CCOc1nc(C(=O)NCc2cnccc2Cl)cc(N)c1C#N	23			< -15		30
